ChEMBL document CHEMBL1147831, “Kinesin spindle protein (KSP) inhibitors. Part 4: Structure-based design of 5-alkylamino-3,5-diaryl-4,5-dihydropyrazoles as potent, water-soluble inhibitors of the mitotic kinesin KSP” (Bioorg Med Chem Lett, 2006)
In brackets after ≈: the same amount, converted by molar mass.

system: not listed separately; assay: Solubility in citrate at pH 4.0; type: physicochemical; details: not given
In short: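 Solubility of crystalline solid determined in citrate buffer at pH 4.0.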

SMILES | solubility [µg/mL]
CN(C)C(=O)N1N=C(c2cc(F)ccc2F)C[C@@]1(CCCN)c1ccccc1 | > 12000

system: not listed separately; assay: Half life in mongrel dog at 0.25 mg/kg, iv; type: ADME, organism-based, Canis lupus familiaris; set-up: dose 0.25 mg/kg, route intravenous; details: in vivo
In short: (§1)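 Single iv dose of 0.25 mpk given to two mongrel dogs, one male and one female.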

SMILES | half-life [h]
CC(=O)N1N=C(c2cc(F)ccc2F)C[C@H]1c1cccc(O)c1 | 1
CN(C)C(=O)N1N=C(c2cc(F)ccc2F)C[C@@]1(CCCN)c1ccccc1 | 14.7

system: not listed separately; assay: Aqueous solubility at pH 10.3; type: physicochemical; details: aqueous medium
In short: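 Solubility of crystalline material measured in water; final pH of the solution was 10.3.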

SMILES | solubility [µg/mL]
CN(C)C(=O)N1N=C(c2cc(F)ccc2F)C[C@@]1(CCCN)c1ccccc1 | 1700 (≈ 4.4 mM)

molecular target: T1, Kinesin-like protein KIF11 (Homo sapiens, UniProt P52732); assay: Inhibition of KSP by ATPase assay; details: not given
T1 sequence (P52732 whole entry): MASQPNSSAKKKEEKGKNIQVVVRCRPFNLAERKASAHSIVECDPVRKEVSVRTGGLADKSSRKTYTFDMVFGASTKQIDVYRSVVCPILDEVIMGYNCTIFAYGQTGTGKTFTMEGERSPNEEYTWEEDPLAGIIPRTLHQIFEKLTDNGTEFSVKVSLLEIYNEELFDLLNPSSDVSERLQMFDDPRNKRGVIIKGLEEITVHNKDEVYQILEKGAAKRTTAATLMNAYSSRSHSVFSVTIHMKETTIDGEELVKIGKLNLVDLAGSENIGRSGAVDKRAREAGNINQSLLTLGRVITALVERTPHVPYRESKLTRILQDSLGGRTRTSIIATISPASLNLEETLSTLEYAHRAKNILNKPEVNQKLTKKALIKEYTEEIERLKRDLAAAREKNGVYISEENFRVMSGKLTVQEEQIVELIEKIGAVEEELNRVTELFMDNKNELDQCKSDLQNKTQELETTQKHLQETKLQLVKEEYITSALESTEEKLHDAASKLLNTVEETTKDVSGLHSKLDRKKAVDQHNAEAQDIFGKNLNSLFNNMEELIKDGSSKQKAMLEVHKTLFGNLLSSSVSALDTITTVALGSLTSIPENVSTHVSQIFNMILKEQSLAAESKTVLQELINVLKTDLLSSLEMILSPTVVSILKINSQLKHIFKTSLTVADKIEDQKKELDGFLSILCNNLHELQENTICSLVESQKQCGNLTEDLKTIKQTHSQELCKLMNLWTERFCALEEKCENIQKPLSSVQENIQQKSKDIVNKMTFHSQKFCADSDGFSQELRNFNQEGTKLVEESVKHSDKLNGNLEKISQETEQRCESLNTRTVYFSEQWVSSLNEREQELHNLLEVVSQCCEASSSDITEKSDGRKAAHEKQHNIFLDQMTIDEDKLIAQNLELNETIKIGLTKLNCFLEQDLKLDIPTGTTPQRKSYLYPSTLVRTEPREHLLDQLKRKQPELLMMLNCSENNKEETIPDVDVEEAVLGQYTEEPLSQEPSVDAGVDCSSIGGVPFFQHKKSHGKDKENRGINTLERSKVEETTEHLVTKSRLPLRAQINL

SMILES | IC50 [µM]
CCNC(=O)N1N=C(c2cc(F)ccc2F)CC1(CCO)c1ccccc1 (stereo unspecified) | 0.606
CC(=O)N1N=C(c2cc(F)ccc2F)C[C@H]1c1cccc(O)c1 | 0.0247
CCNC(=O)N1N=C(c2cc(F)ccc2F)CC1(CCCCN(C)C)c1ccccc1 (stereo unspecified) | 0.103
CCNC(=O)N1N=C(c2cc(F)ccc2F)CC1(CCN)c1ccccc1 (stereo unspecified) | 0.39
CCNC(=O)N1N=C(c2cc(F)ccc2F)CC1(CCCCNC(=O)c1ccccc1)c1ccccc1 (stereo unspecified) | 0.892
CN(C)C(=O)N1N=C(c2cc(F)ccc2F)C[C@@]1(CCCN)c1ccccc1 | 0.0019
CCNC(=O)N1N=C(c2cc(F)ccc2F)CC1(CCCCNC(=O)c1cnc[nH]1)c1ccccc1 (stereo unspecified) | 0.686
CNC(=O)N1N=C(c2cc(F)ccc2F)CC1(C)c1ccccc1 (stereo unspecified) | 0.284
CCNC(=O)N1N=C(c2cc(F)ccc2F)CC1(CCCCN)c1ccccc1 (stereo unspecified) | 0.067
CCNC(=O)N1N=C(c2cc(F)ccc2F)CC1(CCCCNC(=O)c1ccccn1)c1ccccc1 (stereo unspecified) | 0.391
NCCCC1(c2ccccc2)CC(c2cc(F)ccc2F)=NN1C(=O)N1CCCC1 (stereo unspecified) | 0.026
CN(C)C(=O)N1N=C(c2cc(F)ccc2F)CC1(CCCN)c1ccccc1 (stereo unspecified) | 0.008
CCNC(=O)N1N=C(c2cc(F)ccc2F)CC1(CCCO)c1ccccc1 (stereo unspecified) | 0.745
NCCCC1(c2ccccc2)CC(c2cc(F)ccc2F)=NN1C(=O)N1CCC1 (stereo unspecified) | 0.055
NCCCC1(c2ccccc2)CC(c2cc(F)ccc2F)=NN1C(=O)N1CCCCC1 (stereo unspecified) | 0.085
CCNC(=O)N1N=C(c2cc(F)ccc2F)CC1(CCCCN1CC2C=CC1C2)c1ccccc1 (stereo unspecified) | 0.119
CCNC(=O)N1N=C(c2cc(F)ccc2F)CC1(CCCCNCc1ccccc1)c1ccccc1 (stereo unspecified) | 0.1
NCCCC1(c2ccccc2)CC(c2cc(F)ccc2F)=NN1C(=O)N1CCOCC1 (stereo unspecified) | 0.122
CCNC(=O)N1N=C(c2cc(F)ccc2F)CC1(CCCCNC(=O)c1ncc[nH]1)c1ccccc1 (stereo unspecified) | 0.552
CNC(=O)N1N=C(c2cc(F)ccc2F)CC1(CO)c1ccccc1 (stereo unspecified) | 0.903
CCNC(=O)N1N=C(c2cc(F)ccc2F)CC1(CCCC[N+](C)(C)[O-])c1ccccc1 (stereo unspecified) | 0.585
CCNC(=O)N1N=C(c2cc(F)ccc2F)CC1(CCCCO)c1ccccc1 (stereo unspecified) | 0.697

system: not listed separately; assay: Solubility in citrate at pH 6.5; type: physicochemical; details: not given
In short: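 Crystalline solid; solubility determined in pH 6.5 citrate buffer.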

SMILES | solubility [µg/mL]
CC(=O)N1N=C(c2cc(F)ccc2F)C[C@H]1c1cccc(O)c1 | 29 (≈ 0.0917 mM)

system: not listed separately; assay: Partition coefficient, log P of the compound; type: physicochemical; details: octanol/water

SMILES | logP
CC(=O)N1N=C(c2cc(F)ccc2F)C[C@H]1c1cccc(O)c1 | 3.1
CN(C)C(=O)N1N=C(c2cc(F)ccc2F)C[C@@]1(CCCN)c1ccccc1 | 1.2

system: not listed separately; assay: Clearance in mongrel dog at 0.25 mg/kg, iv; type: ADME, organism-based, Canis lupus familiaris; set-up: dose 0.25 mg/kg, route intravenous; details: in vivo; in short: as §1

SMILES | clearance [mL/min/kg]
CC(=O)N1N=C(c2cc(F)ccc2F)C[C@H]1c1cccc(O)c1 | 22.1
CN(C)C(=O)N1N=C(c2cc(F)ccc2F)C[C@@]1(CCCN)c1ccccc1 | 14.5

system: not listed separately; assay: Volume of distribution in mongrel dog at 0.25 mg/kg, iv; type: ADME, organism-based, Canis lupus familiaris; set-up: dose 0.25 mg/kg, route intravenous; details: in vivo, read-out: Vdss; in short: as §1

SMILES | Vd [L/kg]
CC(=O)N1N=C(c2cc(F)ccc2F)C[C@H]1c1cccc(O)c1 | 1.6
CN(C)C(=O)N1N=C(c2cc(F)ccc2F)C[C@@]1(CCCN)c1ccccc1 | 14

system: A2780; assay: Mitotic arrest in human A2780 cells; type: functional, cell-based; details: not given

SMILES | EC50 [µM]
CC(=O)N1N=C(c2cc(F)ccc2F)C[C@H]1c1cccc(O)c1 | 0.0248
CN(C)C(=O)N1N=C(c2cc(F)ccc2F)C[C@@]1(CCCN)c1ccccc1 | 0.0052

molecular target: Voltage-gated inwardly rectifying potassium channel KCNH2 (Homo sapiens, UniProt Q12809); assay: Inhibition of hERG expressed in HEK cells by radioligand binding assay; type: toxicity, cell-based, HEK293; details: not given
Sequence (Q12809 whole entry): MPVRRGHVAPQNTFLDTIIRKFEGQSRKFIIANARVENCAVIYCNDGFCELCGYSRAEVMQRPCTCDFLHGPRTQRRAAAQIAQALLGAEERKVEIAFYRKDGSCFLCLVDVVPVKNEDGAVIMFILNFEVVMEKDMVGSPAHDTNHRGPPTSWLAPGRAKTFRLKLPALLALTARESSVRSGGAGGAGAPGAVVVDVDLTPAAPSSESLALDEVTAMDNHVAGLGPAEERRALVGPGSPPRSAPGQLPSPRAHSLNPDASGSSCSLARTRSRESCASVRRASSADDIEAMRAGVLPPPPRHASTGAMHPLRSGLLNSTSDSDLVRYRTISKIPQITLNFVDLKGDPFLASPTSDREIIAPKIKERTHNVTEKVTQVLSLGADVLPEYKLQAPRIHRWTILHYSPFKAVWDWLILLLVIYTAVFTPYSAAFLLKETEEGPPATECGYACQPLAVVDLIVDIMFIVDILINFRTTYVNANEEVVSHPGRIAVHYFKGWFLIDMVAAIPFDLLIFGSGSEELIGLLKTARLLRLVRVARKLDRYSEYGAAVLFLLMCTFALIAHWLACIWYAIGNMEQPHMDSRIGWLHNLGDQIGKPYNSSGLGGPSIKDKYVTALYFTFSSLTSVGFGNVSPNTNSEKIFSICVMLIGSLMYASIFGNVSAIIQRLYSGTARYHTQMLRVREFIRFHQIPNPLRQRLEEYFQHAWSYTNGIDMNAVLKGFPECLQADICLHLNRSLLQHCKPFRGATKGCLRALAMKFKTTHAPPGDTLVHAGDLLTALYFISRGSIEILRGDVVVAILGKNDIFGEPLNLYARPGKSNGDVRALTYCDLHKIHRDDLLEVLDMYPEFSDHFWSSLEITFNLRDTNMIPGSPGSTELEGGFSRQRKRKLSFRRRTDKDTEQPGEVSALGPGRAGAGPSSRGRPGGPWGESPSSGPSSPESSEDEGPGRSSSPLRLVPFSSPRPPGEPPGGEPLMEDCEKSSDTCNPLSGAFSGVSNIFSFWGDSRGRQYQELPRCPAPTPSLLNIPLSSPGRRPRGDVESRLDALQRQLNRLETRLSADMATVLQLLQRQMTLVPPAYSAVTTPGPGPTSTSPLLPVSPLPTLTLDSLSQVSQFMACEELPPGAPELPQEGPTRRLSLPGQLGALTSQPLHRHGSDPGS

SMILES | IC50 [µM]
CN(C)C(=O)N1N=C(c2cc(F)ccc2F)C[C@@]1(CCCN)c1ccccc1 | 19.3
